Reference: ChEMBL document CHEMBL1138512, “A class of 2,4-bisanilinopyrimidine Aurora A inhibitors with unusually high selectivity against Aurora B” (J Med Chem, 2009)

Tests used:
[1] = biological target: Mitogen-activated protein kinase 8 (Homo sapiens) (UniProt P45983); test: Inhibition of JNK1 at 1 uM
[2] = biological target: T1, Aurora kinase B (Homo sapiens, UniProt Q96GD4); test: Inhibition of Aurora B in human HT29 cells assessed as complete loss of phospho-histone H3 staining by immunofluorescence assay; type: cell-based, HT-29
T1 sequence (Q96GD4 whole entry): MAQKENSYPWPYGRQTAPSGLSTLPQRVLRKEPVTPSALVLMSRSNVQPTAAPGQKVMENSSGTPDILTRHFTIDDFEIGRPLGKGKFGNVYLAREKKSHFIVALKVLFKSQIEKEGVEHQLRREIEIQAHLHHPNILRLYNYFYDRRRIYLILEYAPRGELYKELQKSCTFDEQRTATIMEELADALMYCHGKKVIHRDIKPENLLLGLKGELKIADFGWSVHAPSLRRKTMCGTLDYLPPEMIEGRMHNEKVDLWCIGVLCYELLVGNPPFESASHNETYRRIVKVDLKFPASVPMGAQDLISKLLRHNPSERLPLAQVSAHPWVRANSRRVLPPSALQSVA
Procedure, shortened: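 Immunofluorescence for phospho-S10 histone H3 in HCT116 or HT29 cells, scored visually. Value taken as the lowest inhibitor concentration giving complete loss of staining, so it lies above the IC50. Units µM.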

[3] = biological target: Tyrosine-protein kinase BTK (Homo sapiens) (UniProt Q06187); test: Inhibition of BTK at 1 uM
Tyrosine-protein kinase BTK (Homo sapiens), sequence (Q06187 whole entry): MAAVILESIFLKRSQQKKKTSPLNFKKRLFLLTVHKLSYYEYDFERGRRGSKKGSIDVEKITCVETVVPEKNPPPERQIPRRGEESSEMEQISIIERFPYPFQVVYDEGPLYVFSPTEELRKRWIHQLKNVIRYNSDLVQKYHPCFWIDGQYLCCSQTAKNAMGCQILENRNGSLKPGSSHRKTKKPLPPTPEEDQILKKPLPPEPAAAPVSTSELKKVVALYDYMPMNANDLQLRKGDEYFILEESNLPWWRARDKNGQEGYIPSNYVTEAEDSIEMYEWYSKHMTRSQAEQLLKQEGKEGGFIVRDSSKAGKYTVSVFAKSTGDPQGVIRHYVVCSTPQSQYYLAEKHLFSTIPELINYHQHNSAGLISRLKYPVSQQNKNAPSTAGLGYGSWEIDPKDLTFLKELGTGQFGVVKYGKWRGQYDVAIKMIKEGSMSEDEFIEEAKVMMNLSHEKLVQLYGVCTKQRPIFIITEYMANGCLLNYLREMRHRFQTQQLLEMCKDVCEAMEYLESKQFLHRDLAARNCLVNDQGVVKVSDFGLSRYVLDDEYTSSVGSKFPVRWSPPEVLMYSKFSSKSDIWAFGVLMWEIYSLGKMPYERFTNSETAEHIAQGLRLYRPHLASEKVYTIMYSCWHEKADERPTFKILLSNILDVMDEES

[4] = biological target: Proto-oncogene tyrosine-protein kinase Src (Homo sapiens) (UniProt P12931); test: Inhibition of SRC at 1 uM
Proto-oncogene tyrosine-protein kinase Src (Homo sapiens), sequence (P12931 2-536 limits assumed): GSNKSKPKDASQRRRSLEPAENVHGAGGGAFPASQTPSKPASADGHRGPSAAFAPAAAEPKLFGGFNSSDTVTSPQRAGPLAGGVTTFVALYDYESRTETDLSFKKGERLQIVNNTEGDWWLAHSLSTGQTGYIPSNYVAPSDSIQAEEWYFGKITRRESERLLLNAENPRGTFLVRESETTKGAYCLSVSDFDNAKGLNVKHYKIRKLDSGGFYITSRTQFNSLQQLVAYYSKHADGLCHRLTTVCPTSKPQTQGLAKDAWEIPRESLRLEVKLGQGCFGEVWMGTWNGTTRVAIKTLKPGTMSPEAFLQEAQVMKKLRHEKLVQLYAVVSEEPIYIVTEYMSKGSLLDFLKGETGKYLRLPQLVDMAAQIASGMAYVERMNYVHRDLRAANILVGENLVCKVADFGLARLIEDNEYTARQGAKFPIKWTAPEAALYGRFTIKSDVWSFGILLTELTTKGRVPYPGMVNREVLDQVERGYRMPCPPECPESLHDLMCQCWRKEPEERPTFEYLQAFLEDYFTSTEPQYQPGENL

[5] = biological target: Aurora kinase A (Homo sapiens) (UniProt O14965); test: Inhibition of Aurora A at 1 uM
[6] = biological target: Casein kinase I isoform gamma-2 (Homo sapiens) (UniProt P78368); test: Inhibition of CK1gamma2 at 1 uM
[7] = biological target: Serine/threonine-protein kinase Nek4 (Homo sapiens) (UniProt P51957); test: Inhibition of NEK4 at 1 uM
[8] = biological target: Inhibitor of nuclear factor kappa-B kinase subunit beta (Homo sapiens) (UniProt O14920); test: Inhibition of IKK-beta at 1 uM
[9] = biological target: Serine/threonine-protein kinase mTOR (Homo sapiens) (UniProt P42345); test: Inhibition of mTOR at 1 uM
[10] = biological target: Serine/threonine-protein kinase Chk2 (Homo sapiens) (UniProt O96017); test: Inhibition of CHK2 at 1 uM
[11] = biological target: Calcium/calmodulin-dependent protein kinase type 1D (Homo sapiens) (UniProt Q8IU85); test: Inhibition of CaMK1delta at 1 uM
[12] = biological target: Platelet-derived growth factor receptor alpha (Homo sapiens) (UniProt P16234); test: Inhibition of PDGFRA at 1 uM
[13] = biological target: Protein kinase C alpha type (Homo sapiens) (UniProt P17252); test: Inhibition of PKCalpha at 1 uM
[14] = biological target: Ephrin type-A receptor 1 (Homo sapiens) (UniProt P21709); test: Inhibition of EPHA1 at 1 uM
[15] = biological target: Fibroblast growth factor receptor 1 (Homo sapiens) (UniProt P11362); test: Inhibition of FGFR1 at 1 uM
[16] = biological target: Serine/threonine-protein kinase PAK 3 (Homo sapiens) (UniProt O75914); test: Inhibition of PAK3 at 1 uM
Serine/threonine-protein kinase PAK 3 (Homo sapiens), sequence (O75914 whole entry, looked up): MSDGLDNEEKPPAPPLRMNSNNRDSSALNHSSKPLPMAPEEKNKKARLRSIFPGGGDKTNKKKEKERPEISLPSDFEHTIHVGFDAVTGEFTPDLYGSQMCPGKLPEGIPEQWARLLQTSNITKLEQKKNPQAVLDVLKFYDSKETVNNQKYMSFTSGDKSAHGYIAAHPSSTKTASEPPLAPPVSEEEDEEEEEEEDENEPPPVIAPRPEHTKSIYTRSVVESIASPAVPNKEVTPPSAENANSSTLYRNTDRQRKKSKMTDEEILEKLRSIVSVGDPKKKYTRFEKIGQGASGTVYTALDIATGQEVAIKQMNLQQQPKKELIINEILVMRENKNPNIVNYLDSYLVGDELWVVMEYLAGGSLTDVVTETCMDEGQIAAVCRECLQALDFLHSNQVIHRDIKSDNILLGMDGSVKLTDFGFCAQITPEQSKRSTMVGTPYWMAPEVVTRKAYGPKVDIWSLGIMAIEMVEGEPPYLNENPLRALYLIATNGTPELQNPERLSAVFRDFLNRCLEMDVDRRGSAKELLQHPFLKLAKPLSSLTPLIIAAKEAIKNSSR

[17] = biological target: T1, Aurora kinase B; test: Inhibition of Aurora B in human HCT116 cells assessed as complete loss of phospho-histone H3 staining by immunofluorescence assay
[18] = biological target: Mitogen-activated protein kinase 1 (Homo sapiens) (UniProt P28482); test: Inhibition of ERK2 at 1 uM
[19] = biological target: Serine/threonine-protein kinase PLK2 (Homo sapiens) (UniProt Q9NYY3); test: Inhibition of PLK2 at 1 uM
[20] = biological target: Mitogen-activated protein kinase kinase kinase kinase 2 (Homo sapiens) (UniProt Q12851); test: Inhibition of GCK at 1 uM
[21] = test system: HCT-116; test: Antiproliferative activity against human HCT116 cells after 4 days by celltiter assay; type: functional, cell-based; details: HCT-116, 96 h
[22] = biological target: Vascular endothelial growth factor receptor 2 (Homo sapiens) (UniProt P35968); test: Inhibition of VEGFR2 at 1 uM
[23] = biological target: Serine/threonine-protein kinase MRCK alpha (Homo sapiens) (UniProt Q5VT25); test: Inhibition of MRCKalpha at 1 uM
[24] = biological target: RAC-alpha serine/threonine-protein kinase (Homo sapiens) (UniProt P31749); test: Inhibition of PKBalpha at 1 uM
[25] = biological target: Serine/threonine-protein kinase Chk1 (Homo sapiens) (UniProt O14757); test: Inhibition of CHK1 at 1 uM
Serine/threonine-protein kinase Chk1 (Homo sapiens), sequence (O14757 whole entry): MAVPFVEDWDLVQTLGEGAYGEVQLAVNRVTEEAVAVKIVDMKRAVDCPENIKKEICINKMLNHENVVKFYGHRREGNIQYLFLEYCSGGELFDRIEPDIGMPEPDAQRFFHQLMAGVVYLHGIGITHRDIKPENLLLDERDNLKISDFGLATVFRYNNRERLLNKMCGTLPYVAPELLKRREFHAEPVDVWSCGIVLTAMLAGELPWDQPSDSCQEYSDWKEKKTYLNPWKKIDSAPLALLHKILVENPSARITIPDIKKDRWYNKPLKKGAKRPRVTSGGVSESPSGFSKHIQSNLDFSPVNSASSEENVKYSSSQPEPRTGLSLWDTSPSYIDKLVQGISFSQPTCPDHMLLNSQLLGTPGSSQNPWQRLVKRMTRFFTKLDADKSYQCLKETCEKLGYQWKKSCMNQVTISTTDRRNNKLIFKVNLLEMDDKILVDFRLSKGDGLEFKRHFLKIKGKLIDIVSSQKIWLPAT

[26] = biological target: Serine/threonine-protein kinase Nek9 (Homo sapiens) (UniProt Q8TD19); test: Inhibition of NEK9 at 1 uM
Serine/threonine-protein kinase Nek9 (Homo sapiens), sequence (Q8TD19 whole entry, canonical isoform): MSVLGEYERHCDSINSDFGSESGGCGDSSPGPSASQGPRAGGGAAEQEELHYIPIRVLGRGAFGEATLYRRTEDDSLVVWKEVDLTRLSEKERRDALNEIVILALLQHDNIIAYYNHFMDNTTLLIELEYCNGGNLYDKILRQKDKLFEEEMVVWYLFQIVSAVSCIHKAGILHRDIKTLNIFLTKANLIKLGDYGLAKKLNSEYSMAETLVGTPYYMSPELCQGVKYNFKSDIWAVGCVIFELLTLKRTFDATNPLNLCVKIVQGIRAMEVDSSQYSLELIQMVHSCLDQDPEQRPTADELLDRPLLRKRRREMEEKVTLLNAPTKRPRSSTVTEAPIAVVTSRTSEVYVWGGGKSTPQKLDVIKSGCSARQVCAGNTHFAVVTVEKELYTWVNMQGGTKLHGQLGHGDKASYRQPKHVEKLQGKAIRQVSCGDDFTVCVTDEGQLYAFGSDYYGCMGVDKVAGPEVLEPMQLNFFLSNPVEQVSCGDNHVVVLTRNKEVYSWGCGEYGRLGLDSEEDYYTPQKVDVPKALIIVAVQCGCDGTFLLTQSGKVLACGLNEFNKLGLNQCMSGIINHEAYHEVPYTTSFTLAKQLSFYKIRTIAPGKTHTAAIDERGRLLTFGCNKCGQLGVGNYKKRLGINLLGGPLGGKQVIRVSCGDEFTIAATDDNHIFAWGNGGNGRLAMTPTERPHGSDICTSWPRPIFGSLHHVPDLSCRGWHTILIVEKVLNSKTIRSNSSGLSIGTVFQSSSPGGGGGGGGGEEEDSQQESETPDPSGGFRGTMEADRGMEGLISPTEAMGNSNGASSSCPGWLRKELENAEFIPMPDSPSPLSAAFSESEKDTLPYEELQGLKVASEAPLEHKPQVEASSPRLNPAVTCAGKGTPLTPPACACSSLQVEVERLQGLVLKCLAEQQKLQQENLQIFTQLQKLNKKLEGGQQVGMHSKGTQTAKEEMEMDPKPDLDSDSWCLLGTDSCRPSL

[27] = biological target: Phosphorylase b kinase gamma catalytic chain, skeletal muscle/heart isoform (Homo sapiens) (UniProt Q16816); test: Inhibition of PHKG1 at 1 uM
[28] = biological target: Tyrosine-protein kinase receptor UFO (Homo sapiens) (UniProt P30530); test: Inhibition of Axl at 1 uM
[29] = biological target: G protein-coupled receptor kinase 4 (Homo sapiens) (UniProt P32298); test: Inhibition of GRK4 at 1 uM
[30] = biological target: Hepatocyte growth factor receptor (Homo sapiens) (UniProt P08581); test: Inhibition of c-Met at 1 uM
Hepatocyte growth factor receptor (Homo sapiens), sequence (P08581 whole entry): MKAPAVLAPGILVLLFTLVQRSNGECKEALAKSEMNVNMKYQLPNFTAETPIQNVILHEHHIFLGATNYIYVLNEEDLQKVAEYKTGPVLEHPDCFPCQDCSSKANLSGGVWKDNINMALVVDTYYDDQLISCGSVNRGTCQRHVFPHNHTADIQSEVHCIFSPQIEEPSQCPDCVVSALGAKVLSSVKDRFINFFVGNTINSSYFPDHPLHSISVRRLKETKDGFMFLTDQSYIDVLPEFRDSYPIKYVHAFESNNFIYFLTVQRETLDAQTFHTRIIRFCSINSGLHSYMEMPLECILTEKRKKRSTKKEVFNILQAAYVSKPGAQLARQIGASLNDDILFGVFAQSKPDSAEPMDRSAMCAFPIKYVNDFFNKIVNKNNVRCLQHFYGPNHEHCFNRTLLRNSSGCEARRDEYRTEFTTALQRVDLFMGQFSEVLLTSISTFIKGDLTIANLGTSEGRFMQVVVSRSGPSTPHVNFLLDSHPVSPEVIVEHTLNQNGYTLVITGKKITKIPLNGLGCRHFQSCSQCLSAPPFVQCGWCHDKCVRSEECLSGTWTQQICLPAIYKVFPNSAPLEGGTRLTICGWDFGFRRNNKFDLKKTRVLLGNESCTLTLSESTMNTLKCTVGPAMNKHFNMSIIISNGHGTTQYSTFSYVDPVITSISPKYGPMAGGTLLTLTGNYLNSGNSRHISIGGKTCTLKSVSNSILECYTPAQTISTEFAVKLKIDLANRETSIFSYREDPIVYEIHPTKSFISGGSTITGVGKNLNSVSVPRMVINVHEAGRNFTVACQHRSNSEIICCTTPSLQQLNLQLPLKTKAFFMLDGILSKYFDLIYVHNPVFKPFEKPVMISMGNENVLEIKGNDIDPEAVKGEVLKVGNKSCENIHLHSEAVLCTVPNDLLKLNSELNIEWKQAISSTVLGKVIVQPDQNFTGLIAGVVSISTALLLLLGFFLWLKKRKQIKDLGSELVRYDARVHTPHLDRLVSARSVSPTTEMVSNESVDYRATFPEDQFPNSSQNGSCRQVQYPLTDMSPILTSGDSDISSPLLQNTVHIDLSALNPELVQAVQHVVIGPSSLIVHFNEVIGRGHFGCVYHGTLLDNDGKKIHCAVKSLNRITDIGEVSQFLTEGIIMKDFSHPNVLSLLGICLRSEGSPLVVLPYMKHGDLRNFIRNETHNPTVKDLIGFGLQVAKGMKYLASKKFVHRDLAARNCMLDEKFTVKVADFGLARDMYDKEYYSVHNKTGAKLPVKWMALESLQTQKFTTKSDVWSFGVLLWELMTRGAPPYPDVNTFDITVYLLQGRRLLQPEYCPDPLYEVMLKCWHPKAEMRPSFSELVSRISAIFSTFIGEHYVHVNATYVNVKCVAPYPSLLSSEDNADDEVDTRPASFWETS

inhibition [1]: 21%
IC50 [2]: > 27 µM
inhibition [3]: 46%
inhibition [4]: 30%
inhibition [5]: 103%
inhibition [6]: 10%
inhibition [7]: 11%
inhibition [8]: 39%
inhibition [9]: 11%
inhibition [10]: 12%
inhibition [11]: 18%
inhibition [12]: 23%
inhibition [13]: 15%
inhibition [14]: 34%
inhibition [15]: 16%
inhibition [16]: 4%
IC50 [17]: > 25 µM
inhibition [18]: 11%
inhibition [19]: 12%
inhibition [20]: 10%
IC50 [21]: 0.64 µM
inhibition [22]: 76%
inhibition [23]: 11%
inhibition [24]: 11%
inhibition [25]: 14%
inhibition [27]: 18%
inhibition [28]: 46%
inhibition [29]: -1%
inhibition [30]: 14%
SMILES: CC(=O)N1CCN(C(=O)Cc2ccc(Nc3ncc(F)c(Nc4ccc(C(=O)Nc5ccccc5Cl)cc4)n3)cc2)CC1
inhibition [26]: 17%
